hIAP act – human IAP activation. actives 0.16% (n = 330,000). purified human IAP, CDP-Star luminescence, 30 min; hits give high values; 1 = vehicle-only enzyme, 0 = enzyme-free background. AID 2524. activation factor at 10 µM. P09923;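 active means activation factor of the enzyme at least 2-fold when tested at 20 µM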
Target sequence (P09923 whole entry, looked up): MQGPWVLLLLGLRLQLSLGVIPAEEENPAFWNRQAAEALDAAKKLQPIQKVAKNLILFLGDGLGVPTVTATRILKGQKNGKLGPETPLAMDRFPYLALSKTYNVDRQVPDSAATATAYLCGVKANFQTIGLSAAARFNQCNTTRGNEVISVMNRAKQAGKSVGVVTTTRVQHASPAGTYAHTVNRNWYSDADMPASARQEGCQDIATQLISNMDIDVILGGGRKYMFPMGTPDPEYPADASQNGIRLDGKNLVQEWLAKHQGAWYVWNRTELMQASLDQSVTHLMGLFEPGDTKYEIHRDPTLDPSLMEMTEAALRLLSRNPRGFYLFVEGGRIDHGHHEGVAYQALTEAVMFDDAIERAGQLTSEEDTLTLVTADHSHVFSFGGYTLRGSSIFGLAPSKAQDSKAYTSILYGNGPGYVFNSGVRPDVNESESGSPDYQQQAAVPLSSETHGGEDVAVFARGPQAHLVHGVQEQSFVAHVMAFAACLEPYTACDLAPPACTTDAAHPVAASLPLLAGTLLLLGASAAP
bIAP inhibitor – blocks bovine intestinal alkaline phosphatase activity; purified bovine IAP, CDP-star luminescence, 30 min; 190,000 tested, under 10 active; inhibition, % at 20 µM;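 active means over 50% inhibition of intestinal alkaline phosphatase at 20 µM in the single-dose screen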
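Assay system – bovine IAP enzyme · Quantity – bovine IAP at 1/65,000,000 final dilution · Detection – CDP-star luminescence signal · Times – 30 min reaction at room temperature · Also added – CDP-star substrate at 30 µM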
mIAP activ – mouse IAP activation. muIAP, CDP-Star luminescence, 30 min; hits give high values; 1 = vehicle-only enzyme signal, 0 = enzyme-free wells. activation factor at 10 µM. actives 0.24% (n = 330,000). AID 2805;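 active means activation factor of at least 2 at 20 µM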
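Assay system: mouse IAP enzyme; Reagent: CDP-Star chemiluminescent phosphatase substrate; Compound: DMSO-dissolved test compounds; Incubation: 30 min, room temperature; Technique: luminescence from enzymatic CDP-Star hydrolysis; Controls: DMSO-only wells and no-enzyme negative control.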
mIAP inh – blocks mouse intestinal alkaline phosphatase; purified mouse IAP, CDP-Star luminescence, 30 min; inhibition, % at 10 µM; actives 0.2% (n = 330,000);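 active means inhibition of at least 40% at 10 µM in the primary screen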;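 further: plate controls were DMSO with enzyme for no effect and no enzyme wells for full effect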
bIAP act – increases bovine intestinal alkaline phosphatase activity; purified bovine IAP, CDP-star luminescence, 30 min; hits give high values; fold of DMSO-control signal, blank-subtracted; activation factor at 20 µM; actives 0.17% (n = 200,000); AID 1016;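 active means activation factor of 2 or more at 20 µM, a signal rise over negative controls twice the positive control's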
hIAP block – human IAP inhibition. P09923. purified IAP, CDP-Star luminescence, 30 min. inhibition, % at 10 µM. actives 0.12% (n = 330,000). AID 2544;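 active means inhibition reaching a set limit with compound at 10 µM in the primary screen, cut at about 35% in these data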;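 further: plate controls were DMSO wells with enzyme for no effect and no-enzyme buffer wells for full effect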
An asterisk follows results filed as active; i = inactive; / = no result shown. Sampled rows, rich in hits. Any-hit rate of the full collection: about 0.72%.

SMILES	hIAP act	bIAP inhibitor	mIAP activ	mIAP inh	bIAP act	hIAP block
CC(C)CC(=O)Nc1nnc(S(=O)(=O)N2CCCCCC2)s1	1	/	0.96	4	/	0
c1ccc2c3c([nH]c2c1)C(C1CCCCC1)N(Cc1ncc[nH]1)CC3 (stereo not given)	1.1	-109	1.2	-24	2.1*	-10
COC(=O)c1cccc(NC(=O)NC23CC4CC(CC(C4)C2)C3)c1	0.98	2	2.6*	-156	1	2
Cc1nn(Cc2ccc(Cl)cc2Cl)c(C)c1NC(=O)NC12CC3CC(CC(C3)C1)C2	0.88	-34	2.1*	-112	1.3	12
O=C(c1cc(=O)[nH]c2ccccc12)N(Cc1nnc(-c2ccccc2Cl)o1)C1CC1	1.1	/	0.91	9	/	-13
Cc1cc(C)nc(/N=C(\N)Nc2ccc(OCc3ccccc3)cc2)n1	2.1*	i	1.7	-70	6.2*	-108
FC(F)Oc1ccc(NC(=S)NCc2ccccc2)cc1	1.1	13	1.7	-65	0.9	-8
Oc1ccc(/C=N/NC(=S)Nc2cccnc2)cc1O	0.72	-18	0.21	79*	1.2	28
O=C(/C=C/c1ccc(O)c(O)c1)OCCc1ccccc1	0.71	/	0.85	15	/	29
CCCCCCNCc1c(F)cccc1Cl	1.2	-1	1	-2	1	-15
COc1ccccc1CC(Cc1nc2ccccc2[nH]1)c1nc2ccccc2[nH]1 (stereo not given)	1.6	-259	1.5	-49	3.6*	-63
CC1CCCCC1NC(=S)Nc1ccc(SC(F)F)cc1 (stereo not given)	1.1	21	3.3*	-227	0.8	-10
Clc1ccc(Cn2cccn2)cn1	1	4	1.1	-11	1	0
COc1ccc(-c2nc3ccccc3n2Cc2ccccc2)cc1	1.2	-196	0.97	3	3*	-17
Cn1c(CN2CCCC2)nc2cc(NC(=O)Nc3ccccc3)ccc21	0.99	-131	1.3	-26	2.3*	1
O=C1c2c(O)cc(O)cc2O[C@H](c2ccc(O)cc2)[C@H]1O	1	/	0.89	11	/	-3
CC(C)(C)c1ccc(S(=O)(=O)N2CCN(C(=O)C3CCC3)CC2)cc1	1.1	/	1	-2	/	-13
CC(=O)Nc1ccc(S(=O)(=O)Nc2nc3ccccc3nc2Nc2cccc(O)c2)cc1	1.1	/	0.91	9	/	-12
Cc1ccc(SCc2nc3ccccc3n2CC(=O)Nc2ccccc2)cc1	1	0	2.4*	-136	1	-3
CN(CC(=O)Nc1ccc(SC(F)F)cc1)C1CCCCC1	1	17	1.2	-20	0.8	-3
CC1CCCC(NC(=S)Nc2cccc(S(=O)(=O)N(C)C)c2)C1C (stereo not given)	1.2	4	4.9*	-392	1	-23
O=C1OC(Nc2cc(Br)cc3cccnc23)c2ccccc21 (stereo not given)	0.98	5	1	-1	1	2
CCn1c(C)cc(/C=C2/SC(=S)NC2=O)c1C	0.79	12	0.48	52*	0.9	21
CCN(c1ccccc1)S(=O)(=O)c1cc(C(=O)O)ccc1C	0.92	16	0.64	36	0.8	8
O=C(CN1C(=O)NC2(CCCC2)C1=O)NCCc1ccccc1	1.2	/	0.91	9	/	-19
SMILES	hIAP act	bIAP inhibitor	mIAP activ	mIAP inh	bIAP act	hIAP block
COC(=O)N/N=C(C)\C=C\c1ccco1	1.1	i	0.99	1	6.4*	-7
O=C(Nc1cc(Cl)cc(Cl)c1)C1CCC(=O)N1Cc1ccccc1Cl (stereo not given)	0.98	-6	2*	-104	1.1	2
CC1CC(C)CN(S(=O)(=O)c2ccc(NC(=O)CN3C(=O)NC(C)(c4ccccc4)C3=O)cc2)C1 (stereo not given)	1.2	/	1.1	-10	/	-18
O=C(Cc1cccc2ccccc12)N/N=C/c1ccc(OC(=O)/C=C/c2ccco2)cc1	0.94	7	0.37	63*	0.9	6
COc1ccc(CCNC(=O)c2nn(C)cc2Cl)cc1	1.1	10	1	-1	0.9	-11
COC(=O)c1ccc(C2C(C(=O)c3ccco3)=C(O)C(=O)N2CC2CCCO2)cc1 (stereo not given)	0.92	/	1	0	/	8
COc1ccc(-c2nn(C)c3sc(C(=O)NCc4ccco4)cc23)cc1OC	1.1	-254	1.1	-8	3.5*	-9
CCCCc1ccc(NC(=S)NCc2ccc(OC)cc2)cc1	1.1	1	2.5*	-155	1	-11
CCCCNC(=S)Nc1ccc(Oc2ccccc2)cc1	1.1	23	2.3*	-135	0.8	-10
O=C(NC(=S)NNC(=O)c1ccccc1O)c1ccco1	/	10	/	/	0.9	/
Cc1ccc(C)c(CN2CCC(CNC(=O)Nc3ccc(Br)cc3F)CC2)c1	1.4	/	3.2*	-221	/	-40
C/C(N)=C(/C#N)C(=O)CSc1nnc(COc2ccccc2Cl)o1	0.91	-108	0.89	11	2.1*	9
Cc1ccc(NC(=O)C2CCN(S(=O)(=O)c3ccc4c(c3)NC(=O)C(C)S4)CC2)cc1Cl (stereo not given)	1.5	/	2.4*	-137	/	-53
CCn1c(SCc2nc3ccccc3[nH]2)nnc1-c1ccccc1OC	0.87	-133	0.98	2	2.3*	13
Cc1ccc(C)c(NC(=O)c2cc(-c3cc(C)c(C)cc3O)n[nH]2)c1	1.9	/	1.3	-30	/	-92
CCC(CC)NC(=O)c1ccc2nc[nH]c2c1	1.1	11	0.87	13	0.9	-15
CC(C)CNC(=S)Nc1ccc(Oc2ccccc2)cc1	0.93	5	2.2*	-116	0.9	7
CCOc1ccc(-c2n[nH]c(C)c2Oc2ccccc2OC)c(O)c1	0.96	-58	1.1	-12	1.6	4
CCO[C@@H]1OC(C(=O)N2CCN(Cc3ccc4c(c3)OCO4)CC2)=C[C@H](c2csc3ccccc23)[C@H]1CCCO	0.85	-19	1	-3	1.2	14
CC(OC(=O)Cc1c[nH]c2ccccc12)C(=O)NC1CCCCC1C (stereo not given)	0.86	/	1	-2	/	14
CCOC(=O)c1cc(CC)sc1/N=C/C1=C(O)CC(C)(C)CC1=O	0.99	-23	1	-1	1.2	1
Cc1nnc(SCC(=O)Nc2cc(S(C)(=O)=O)ccc2Cl)n1Cc1ccccc1	0.97	/	1	0	/	3
O=S(=O)(c1ccc2c(c1)OCCO2)N1CCC(n2nnc3cc(F)ccc32)CC1	0.91	-113	1.1	-5	2.1*	9
Cc1ccc(CN2CCC(CNC(=O)Nc3ccccc3F)CC2)cc1	1.1	/	1.3	-32	/	-8
CN(C)c1nc(C=C(C#N)C#N)c(Cl)n1-c1ccc(F)cc1	/	-5	/	/	1	/

Compound activity deposited in PubChem BioAssay by Sanford-Burnham Center for Chemical Genomics.
